Data on 13 compounds can be found in ChEMBL document CHEMBL1154890, “Synthesis, cytotoxicity, antiviral activity and interferon inducing ability of 6-(2-aminoethyl)-6H-indolo[2,3-b]quinoxalines” (Eur J Med Chem, 2010).

Data set [1] in a line: (§1) Cytotoxicity against mouse L929 cells after 24 to 48 hrs. Format: cell-based. The settings on record: L929 cells. The method, boiled down: (§2)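 Monolayers at 37 °C, 5% CO₂; growth medium (L929: Eagle's MEM, EPT: Medium 199; both with 10% calf embryo serum and kanamycin, plus glutamine for L929) replaced by maintenance medium with 5% newborn calf serum holding compound at 1–1000. Read at 24–48 h after 0.5% crystal violet/70% ethanol staining, 540/620 nm. CC₅₀ = 50% monolayer destruction, given as −lg (M), confidence interval at P < 0.05.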

A short description of data set [2]: Cytotoxicity against pig EPT cells after 24 to 48 hrs. Format: cell-based, Sus scrofa. The settings on record: for CC50: EPT cells; for pCC50: ept. The method, boiled down:
as §2

Data set [3] relates to Vesicular stomatitis virus. In words: Antiviral activity against Vesicular stomatitis virus infected in mouse L929 cells assessed as inhibition of virus-induced cytopathic effect treated immediately after viral infection measured after 24 hrs. Format: functional, organism-based. To be noted: L929, 24 h. The method, boiled down:
(§3)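 VSV grown in EPT or L929 cells to about 10⁶ ID₅₀/0.1 mL. Compounds in serial double dilution were added to cell monolayers at 37 °C, 5% CO₂, either 24 h before infection (preventive) or immediately after it (therapeutic). VSV was then added and cultures held 24 h. Cytopathic effect was scored microscopically. IC₅₀ is reported as −lg molar concentration giving 50% inhibition of cytopathic action, with confidence interval at P < 0.05.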
For orientation: Damage to the host cells serves as the signal in cytopathic effect assays.

In data set [4] the test system is Vesicular stomatitis virus. In words: Antiviral activity against Vesicular stomatitis virus in mouse L929 cells assessed as inhibition of virus-induced cytopathic effect treated 24 hrs before viral infection measured after 24 hrs. Format: functional, organism-based. The method, boiled down:
as §3

Data set [5] relates to Vesicular stomatitis virus. In words: Antiviral activity against Vesicular stomatitis virus infected in EPT cells assessed as inhibition of virus-induced cytopathic effect treated immediately after viral infection measured after 24 hrs. Format: functional, organism-based. The method, boiled down: as §3
The subject of data set [6] is Vesicular stomatitis virus. As to the kind of experiment: Antiviral activity against Vesicular stomatitis virus in EPT cells assessed as inhibition of virus-induced cytopathic effect treated 24 hrs before viral infection measured after 24 hrs. Format: functional, organism-based. The method, boiled down:
as §3

Data set [7] has as its system L929. In words: Induction of IFN activity in mouse L929 cells assessed as interferon titer at 1.1 uM after 24 hrs by microscopical method. Format: functional. The method in brief:
(§4)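 Compounds were added to murine fibroblast L929 or piglet testicular EPT cells. Supernatant was taken after 24 and 48 h at 37 °C, 5% CO₂. IFN titers in the supernatant were then determined on L929 and EPT cell cultures.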

The nature of data set [8]: Induction of IFN activity in pig EPT cells assessed as interferon titer at 1.5 uM after 24 hrs by microscopical method. Format: functional, Sus scrofa. The method in brief:
as §4

A short description of data set [9]: Selectivity index, CC50 for mouse L929 cells to IC50 for Vesicular stomatitis virus treated immediately after viral infection. Format: functional. The method in brief: (§5)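 SI = CC₅₀/IC₅₀ for each cell line and each regimen (treatment 24 h before or immediately after VSV infection). For CC₅₀, the medium on EPT or L929 monolayers was replaced with maintenance medium containing 5% newborn calf serum plus compound at 1–1000. After 24–48 h at 37 °C, 5% CO₂, cells were stained with 0.5% crystal violet in 70% ethanol and read at 540/620. CC₅₀ is the concentration giving 50% monolayer destruction.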

Data set [10] is described as follows: Selectivity index, CC50 for mouse L929 cells to IC50 for Vesicular stomatitis virus treated 24 hrs before viral infection. Format: functional. The method in brief:
as §5

Data set [11] can be described thus: Selectivity index, CC50 for […] EPT cells to IC50 for Vesicular stomatitis virus treated immediately after viral infection. Format: functional. The method in brief:
as §5

Data set [12] is described as follows: Selectivity index, CC50 for pig EPT cells to IC50 for Vesicular stomatitis virus treated 24 hrs before viral infection. Format: functional. The method, boiled down:
as §5

A short description of data set [13]: Ratio of tilorone CC50 for […] EPT cells to IC50 for Vesicular stomatitis virus treated 24 hrs before viral infection over compound CC50 for […] EPT cells to IC50 for Vesicular stomatitis virus treated 24 hrs before viral infection.
Data set [14] has as its system L929. The description is as §1. Format: cell-based. The settings on record: l929. The method, boiled down:
as §2

Consider `CCCN(CCC)CCn1c2ccccc2c2nc3ccccc3nc21`, for which the figures for the 50% cytotoxic concentration (CC50) in data set [1] and in data set [2] were 219 µM and 148 µM, respectively. The IC50 was 3.55 µM in data set [3], 1.29 µM in [4], 6.61 µM in data set [5] and 2.69 µM in data set [6]. Moreover, the Activity is listed as 8 in the data set on L929 [7] and 32 in data set [8]. Besides, the “Ratio CC50/IC50” value in data set [9] is on record as 158; in data set [10], 169; in [11], 23; in [12], 55.
With `c1ccc2nc3c(nc2c1)c1ccccc1n3CCN1CCCCCC1`, the CC50 was 145 µM in data set [1] and 132 µM in data set [2]. Further, the IC50 is 3.8 µM in data set [3], 1.29 µM in [4], 7.94 µM in data set [5] and 2.69 µM in data set [6]. In addition, the Activity with L929 [7] was determined as 64; in data set [8] it was 32. The “Ratio CC50/IC50” value in data set [9] is given as 62; in [10], 110; in [11] it was 17; in [12] it was 49.
For `CN1CCN(CCn2c3ccccc3c3nc4ccccc4nc32)CC1`, the figures for the CC50 in data set [1] and in data set [2] were 97.7 µM and 81.3 µM, respectively. Besides, the IC50 in [3] is 4.79 µM; in data set [4], 1.38 µM; in data set [5], 4.68 µM; in [6], 1.45 µM. The figures for the Activity (in the data set with L929 [7]; in data set [8]) were 4 and 32, respectively. Moreover, the “Ratio CC50/IC50” value in data set [9] was 46; in data set [10], 71; in data set [11] it was 17; in [12], 57.
In the case of `CC1CCCCN1CCn1c2ccccc2c2nc3ccccc3nc21` (stereo unspecified), the CC50 in data set [1] is 234 µM; in data set [2] it was 398 µM. Also, the IC50 in data set [3] is 1.91 µM; in data set [4] it was 1.26 µM; in [5], 4.07 µM; in [6], 2.63 µM. Also, the Activity (in the data set on L929 [7]; in [8]) was 32 in each case. In addition, the “Ratio CC50/IC50” value in [9] came to 74; in data set [10], 185; in data set [11], 98; in [12], 149.
`CC1CCN(CCn2c3ccccc3c3nc4ccccc4nc32)CC1` had a CC50 in data set [1] of 575 µM. For the same compound, the pCC50 in data set [2] is 2.55. Moreover, the IC50 in [3] is 2.29 µM; in data set [4] it was 1.62 µM; in data set [5] it was 20 µM; in data set [6], 1.58 µM. The Activity is given as 8 with L929 [7] and 32 in data set [8]. Further, the “Ratio CC50/IC50” value is 78 in [9], 358 in [10], 142 in data set [11] and 1783 in data set [12]. The Ratio in data set [13] worked out at 20.
With `CN(C)CCn1c2ccccc2c2nc3ccccc3nc21`, the CC50 in data set [1] was 91.2 µM; in data set [2], 81.3 µM. The IC50 in [3] is 11.2 µM; in [4], 1.45 µM; in data set [5] it was 9.55 µM; in data set [6] it was 1.45 µM. Further, the Activity in the data set on L929 [7] is on record as 16; in data set [8], 32. Further, the “Ratio CC50/IC50” value in [9] was found to be 58; in [10] it was 63; in data set [11] it was 9; in data set [12], 56.
Consider `CCN(CC)CCn1c2ccccc2c2nc3ccccc3nc21`, for which the values for the CC50 in [1] and in data set [2] were 646 µM and 457 µM, respectively. The IC50 was 2.19 µM in data set [3], 1.29 µM in data set [4], 6.17 µM in data set [5] and 3.39 µM in data set [6]. Besides, the Activity in the data set with L929 [7] is 64; in data set [8], 32. In addition, the “Ratio CC50/IC50” value in [9] is listed as 79; in data set [10], 499; in data set [11], 76; in data set [12] it was 139.
`CCCCN(C)CCn1c2ccccc2c2nc3ccccc3nc21`: the values for the CC50 in [1] and in [2] were 562 µM and 204 µM, respectively. Further, the IC50 was 2.34 µM in data set [3], 1.45 µM in data set [4], 4.79 µM in data set [5] and 3.02 µM in data set [6]. For the same compound, the Activity with L929 [7] is 16; in data set [8], 32. Besides, the “Ratio CC50/IC50” value is listed as 41 in [9], 388 in data set [10], 43 in data set [11] and 68 in data set [12].
Consider `CCCCN(CC)CCn1c2ccccc2c2nc3ccccc3nc21`, for which the CC50 in data set [1] was 174 µM; in data set [2], 83.2 µM. The IC50 in data set [3] is 3.39 µM; in data set [4] it was 3.16 µM; in [5], 13.2 µM; in data set [6], 13.2 µM. Besides, the Activity (in the data set on L929 [7]; in data set [8]) was 8 throughout. Moreover, the “Ratio CC50/IC50” value in data set [9] is 27; in [10], 54; in data set [11], 6; in data set [12], 6.
Take `c1ccc2nc3c(nc2c1)c1ccccc1n3CCN1CCCC1`: the CC50 in data set [1] is 75.9 µM; in data set [2], 162 µM. The IC50 in [3] was 2.24 µM; in data set [4] it was 1.32 µM; in data set [5], 4.07 µM; in data set [6] it was 2.69 µM. Further, the Activity was determined as 32 in the data set on L929 [7] and 64 in [8]. Besides, the “Ratio CC50/IC50” value in data set [9] is given as 468; in data set [10], 59; in data set [11], 40; in data set [12] it was 60.
Turning to `c1ccc2nc3c(nc2c1)c1ccccc1n3CCN1CCCCC1`, the CC50 in data set [1] is 178 µM; in data set [2] it was 933 µM. For the same compound, the IC50 in data set [3] is 2.57 µM; in [4] it was 1.35 µM; in [5], 5.62 µM; in [6] it was 2.88 µM. Further, the Activity was 64 with L929 [7] and 32 in [8]. Besides, the “Ratio CC50/IC50” value in [9] is reported as 224; in data set [10], 132; in data set [11] it was 164; in data set [12], 323.
In the case of `c1ccc2nc3c(nc2c1)c1ccccc1n3CCN1CCOCC1`, the results for the pCC50 (in the data set on L929 [14]; in data set [2]) were 2.97 and 2.69, respectively. Further, the IC50 in data set [3] was 4.47 µM; in data set [4], 1.62 µM; in data set [6] it was 1.62 µM. Besides, the values for the Activity (in the data set with L929 [7]; in data set [8]) were 8 and 16, respectively. Besides, the “Ratio CC50/IC50” value in [9] was 17; in data set [10] it was 659; in data set [12], 1258. In addition, the Ratio in data set [13] is 15.
With `CCN(CC)CCOc1ccc2c(c1)C(=O)c1cc(OCCN(CC)CC)ccc1-2.Cl.Cl` [TILORONE HYDROCHLORIDE], the CC50 in [1] is 112 µM; in [2], 107 µM. The IC50 in data set [3] was 13.8 µM; in [4], 1.45 µM; in data set [5], 13.5 µM; in data set [6], 1.32 µM. Moreover, the Activity (in the data set on L929 [7]; in data set [8]) was 32 throughout. Also, the “Ratio CC50/IC50” value in data set [9] is 10; in data set [10], 80; in data set [11], 10; in data set [12], 80.

As usually defined, the CC50 is the concentration giving 50% cytotoxicity. Low readings indicate greater toxicity to the cells, high ones lower toxicity to the cells. The IC50 is the concentration at which inhibition is half-maximal. The term pCC50 denotes −log10 of the CC50, conventionally taken in molar units. Low readings indicate a large CC50, high ones a small CC50.
